Calls of active or inactive are those of the source. The rule behind the calls is not given here.
Columns and labels:
[1] = target: T1, Broad substrate specificity ATP-binding cassette transporter ABCG2 (Homo sapiens, UniProt Q9UNQ0); test: Inhibition of human C-terminal GFP-tagged ABCG2 expressed in MDCK2 cells using pheophorbide A as substrate preincubated for 20 mins followed by substrate addition measured after 120 mins by flow cytometry; assay type: cell-based, MDCK-II
T1 sequence (Q9UNQ0 whole entry): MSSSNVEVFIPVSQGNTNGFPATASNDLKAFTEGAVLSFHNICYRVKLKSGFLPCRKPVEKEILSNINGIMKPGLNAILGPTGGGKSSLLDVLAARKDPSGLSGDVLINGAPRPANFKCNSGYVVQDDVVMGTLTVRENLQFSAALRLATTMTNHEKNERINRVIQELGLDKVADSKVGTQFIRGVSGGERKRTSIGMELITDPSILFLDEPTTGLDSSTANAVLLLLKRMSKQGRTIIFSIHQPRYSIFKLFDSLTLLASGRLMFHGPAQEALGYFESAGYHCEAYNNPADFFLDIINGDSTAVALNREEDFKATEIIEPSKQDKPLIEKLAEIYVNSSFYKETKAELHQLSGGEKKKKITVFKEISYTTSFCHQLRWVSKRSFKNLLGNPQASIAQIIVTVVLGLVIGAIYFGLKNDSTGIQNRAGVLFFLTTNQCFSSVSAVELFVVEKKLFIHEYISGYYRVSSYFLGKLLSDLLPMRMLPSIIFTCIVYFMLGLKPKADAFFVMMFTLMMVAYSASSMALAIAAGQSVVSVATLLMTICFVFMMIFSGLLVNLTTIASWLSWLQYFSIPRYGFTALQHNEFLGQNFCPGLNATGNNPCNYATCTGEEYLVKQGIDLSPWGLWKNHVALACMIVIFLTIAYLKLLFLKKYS
How it was run: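 MDCK II BCRP cells, about 45,000/well in KHB, preincubated with compound for 20 min at 37 °C, 5% CO2. Pheophorbide A added (5 µM solution), then 120 min to steady state. Flow cytometry: excitation 488 nm, emission >670 nm (FL3); GFP in FL1. IC50 from 4-parameter logistic fit; duplicates.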

[2] = target: ATP-dependent translocase ABCB1 (Homo sapiens, UniProt P08183); test: Inhibition of ABCB1 in human A2780/ADR cells incubated for 30 mins measured up to 3600 secs with time intervals of 60 secs by calcein accumulation assay; assay type: cell-based
ATP-dependent translocase ABCB1, sequence (P08183 whole entry): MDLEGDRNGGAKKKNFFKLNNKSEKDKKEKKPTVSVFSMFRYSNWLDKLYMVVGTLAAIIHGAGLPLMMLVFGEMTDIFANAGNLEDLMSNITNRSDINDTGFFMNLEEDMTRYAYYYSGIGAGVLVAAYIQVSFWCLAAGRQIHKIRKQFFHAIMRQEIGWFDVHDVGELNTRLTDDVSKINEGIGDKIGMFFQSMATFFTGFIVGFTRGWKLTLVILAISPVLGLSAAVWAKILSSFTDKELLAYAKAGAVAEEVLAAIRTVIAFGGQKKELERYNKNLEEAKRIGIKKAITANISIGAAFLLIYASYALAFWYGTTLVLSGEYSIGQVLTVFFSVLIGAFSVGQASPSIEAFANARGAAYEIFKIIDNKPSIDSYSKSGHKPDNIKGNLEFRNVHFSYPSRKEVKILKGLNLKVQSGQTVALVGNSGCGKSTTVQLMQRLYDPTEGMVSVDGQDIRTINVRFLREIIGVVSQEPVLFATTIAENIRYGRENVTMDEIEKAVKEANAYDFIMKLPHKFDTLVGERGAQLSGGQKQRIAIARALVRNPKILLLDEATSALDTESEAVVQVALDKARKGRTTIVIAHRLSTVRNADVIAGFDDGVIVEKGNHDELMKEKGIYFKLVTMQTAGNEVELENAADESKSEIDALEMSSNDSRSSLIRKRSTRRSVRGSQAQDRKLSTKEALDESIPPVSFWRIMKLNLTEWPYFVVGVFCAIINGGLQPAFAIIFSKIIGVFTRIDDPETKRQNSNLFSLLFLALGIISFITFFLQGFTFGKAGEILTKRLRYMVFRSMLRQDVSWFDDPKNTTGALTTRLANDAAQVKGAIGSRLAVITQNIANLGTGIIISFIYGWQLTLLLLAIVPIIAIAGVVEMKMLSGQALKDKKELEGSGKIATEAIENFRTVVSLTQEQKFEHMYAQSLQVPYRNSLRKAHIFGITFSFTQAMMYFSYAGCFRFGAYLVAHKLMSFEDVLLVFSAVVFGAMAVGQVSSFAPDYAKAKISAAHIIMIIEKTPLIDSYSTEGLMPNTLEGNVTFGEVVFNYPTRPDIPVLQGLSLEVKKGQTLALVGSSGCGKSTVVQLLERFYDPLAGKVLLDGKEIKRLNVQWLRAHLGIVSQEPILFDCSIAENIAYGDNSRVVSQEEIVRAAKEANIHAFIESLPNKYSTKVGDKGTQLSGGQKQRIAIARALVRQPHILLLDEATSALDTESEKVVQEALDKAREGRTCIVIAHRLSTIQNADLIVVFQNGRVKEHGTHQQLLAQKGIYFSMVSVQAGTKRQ

[3] = Cytotoxicity against MDCK2 cells expressing human C-terminal GFP-tagged ABCG2 assessed as reduction in cell viability after 72 hrs by MTT assay; assay type: ADME, cell-based, Canis lupus familiaris, MDCK-II; conditions: dog
How it was run: (§1)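 Seeding 3 x 10³ cells/well, 6 h attachment at 37 °C, 5% CO2, then compound for 72 h. Controls: 10% DMSO (positive), medium (negative). MTT 5 mg/ml stock for 1 h; formazan in DMSO; A570, background 690 nm. Normalized to control; GI50 from variable-slope sigmoidal fit.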

[4] = target: T1, Broad substrate specificity ATP-binding cassette transporter ABCG2; test: Inhibition of vanadate-sensitive ATPase activity of recombinant human ABCG2 expressed in baculovirus infected Sf9 cell membrane assessed as decrease in inorganic phosphate production at 1 uM after 20 mins by colorimetry; conditions: sf9, 20 min
How it was run: (§2)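 Sf9 membranes from cells infected with baculovirus carrying human wild-type ABCG2, cholesterol-loaded; protein by BCA. Buffer: 40 mM MOPS-Tris pH 7.0, 50 mM KCl, 2 mM DTT, 500 µM EGTA-Tris, 5 mM azide, 1 mM ouabain, 10 µg protein. Reaction started with 3.3 mM MgATP, 20 min at 37 °C. Basal activity with 1 mM orthovanadate; 1 µM quercetin and 1 µM Ko143 as references. Pi by molybdate/ascorbate at 880 nm against K2HPO4 standard; triplicates.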

[5] = Cytotoxicity against MDCK2 cells assessed as reduction in cell viability after 72 hrs by MTT assay; assay type: cell-based, Canis lupus familiaris, MDCK-II; conditions: dog; how it was run: as §1
ABCG2 = test: Therapeutic ratio of GI50 for MDCK2 cells expressing human C-terminal GFP-tagged ABCG2 to IC50 for human C-terminal GFP-tagged ABCG2 expressed in MDCK2 cells; assay type: ADME, cell-based; conditions: dog, read-out: TI
How it was run: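 Ratio of GI50 from a 72 h MTT assay in MDCK II BCRP cells to IC50 from the pheophorbide A assay in the same cells.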

[6] = Cytotoxicity against MDCK2 cells expressing human C-terminal GFP-tagged ABCG2 assessed as reduction in cell viability at 10 uM after 72 hrs by MTT assay; assay type: ADME, cell-based, Canis lupus familiaris; conditions: dog, mdck-ii
[7] = Cytotoxicity against MDCK2 cells assessed as reduction in cell viability at 10 uM after 72 hrs by MTT assay; assay type: cell-based, Canis lupus familiaris; conditions: dog, mdck-ii
[8] = target: T1, Broad substrate specificity ATP-binding cassette transporter ABCG2; test: Inhibition of vanadate-sensitive ATPase activity of recombinant human ABCG2 expressed in baculovirus infected Sf9 cell membrane assessed as decrease in inorganic phosphate production up to 1 uM after 20 mins by colorimetry; conditions: sf9, 20 min; how it was run: as §2
[9] = target: T1, Broad substrate specificity ATP-binding cassette transporter ABCG2; test: Induction of vanadate-sensitive ATPase activity of recombinant human ABCG2 expressed in baculovirus infected Sf9 cell membrane assessed as increase in inorganic phosphate production at >1 uM after 20 mins by colorimetry; conditions: sf9, 20 min; how it was run: as §2
ABCB1 (P-glycoprotein) [10] = test: Therapeutic ratio of GI50 for human A2780/ADR cells overexpressing ABCB1 to IC50 for ABCB1 in human A2780/ADR cells; assay type: ADME, cell-based; conditions: read-out: TI
[11] = Cytotoxicity against human A2780 cells assessed as reduction in cell viability after 72 hrs by MTT assay; assay type: cell-based
How it was run: (§3)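 MTT assay in A2780 and ABCB1-overexpressing doxorubicin-resistant A2780adr cells; A2780adr given 1 μM doxorubicin for one passage every 10 passages. 8 x 10³ cells/well, 6 h attachment, 72 h compound exposure at 37 °C, 5% CO2. MTT 1 h, DMSO solubilization, A570 with 690 nm background. Normalized data; GI50 by variable-Hill-slope sigmoidal regression.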

[12] = Cytotoxicity against human A2780/ADR cells overexpressing ABCB1 assessed as reduction in cell viability after 72 hrs by MTT assay; assay type: ADME, cell-based; how it was run: as §3
ABCB1 (P-glycoprotein) [13] = target: ABCB1 (P-glycoprotein) (Homo sapiens, UniProt P08183); test: Inhibition of ABCB1 in human A2780/ADR cells at 10 uM incubated for 30 mins measured up to 3600 secs with time intervals of 60 secs by calcein accumulation assay relative to cyclosporine A; assay type: cell-based; conditions: probe calcein, read-out: Imax
ABCB1 (P-glycoprotein) (Homo sapiens, UniProt P08183), sequence (P08183 whole entry): as above
How it was run: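 A2780adr cells, about 30,000/well, preincubated with compound for 30 min. Calcein AM then added (1.25 µM solution); fluorescence (ex 485/em 520 nm) read every 60 s to 3600 s at 37 °C. […] IC50 by four-parameter logistic fit, variable slope.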

MDCK-II = test: Potentiation of SN-38-induced cytotoxicity in MDCK2 cells assessed as decrease in cell viability at 0.01 to 0.1 uM after 72 hrs by MTT assay; assay type: functional, cell-based; conditions: Canis lupus familiaris
How it was run: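 SN-38 dose-response curves in MDCK II BCRP cells (canine kidney line stably transfected with human ABCG2 C-terminally fused to GFP) and parental MDCK II wild-type cells. Modulator was present at a final 0.01 or 0.1 µM. Cells were seeded at 3 x 10³ per well, attached 6 h, then exposed 72 h. MTT was read at 570 nm minus 690 nm. Data were normalized and fitted with variable-slope sigmoidal regression.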

Row | SMILES | IC50 [1] | IC50 [2] | GI50 at 72 h [3] | GI50 at 72 h [5] | selectivity ratio (ABCG2) | other results
1 | COc1ccc(/C=C/C(=O)c2ccc(Nc3nc(-c4ccccc4)nc4ccccc34)cc2)cc1 | 3550 nM |  |  |  |  | 
2 | COc1ccc(/C=C/C(=O)c2cccc(Nc3ncnc4cc(OC)c(OC)cc34)c2)cc1 | 320 nM | 4.15 µM | 12.7 µM | 16.9 µM | 40 | inhibition (INH) [4]: Active
3 | COc1ccc(/C=C/C(=O)c2ccc(Nc3nc(-c4ccccc4)nc4ccccc34)cc2)cc1OC | 290 nM | 18.8 µM | 4.8 µM | 3.46 µM | 17 | Activity [6]: Toxic; Activity [7]: Toxic
4 | COc1cccc(/C=C/C(=O)c2ccc(Nc3ncnc4cc(OC)c(OC)cc34)cc2)c1 | 390 nM | 7.55 µM |  |  |  | inhibition (INH) [8]: Active; Activity [9]: Not Active; inhibition (INH) [4]: Active
5 | COc1ccc(/C=C/C(=O)c2ccc(Nc3nc(-c4ccc(OC)c(OC)c4)nc4ccccc34)cc2)cc1 | 3130 nM |  |  |  |  | 
6 | COc1cccc(/C=C/C(=O)c2ccc(Nc3ncnc4ccccc34)cc2)c1 | 680 nM | 5.57 µM |  |  |  | Activity [6]: Toxic; Activity [7]: Toxic
7 | COc1cccc(/C=C/C(=O)c2cccc(Nc3nc(-c4ccc(OC)c(OC)c4)nc4ccccc34)c2)c1 | 310 nM | 8.24 µM | 84.7 µM | 65.5 µM | 273 | 
8 | COc1cccc(/C=C/C(=O)c2ccc(Nc3nc(-c4ccccc4)nc4ccccc34)cc2)c1 | 880 nM | 32.1 µM |  |  |  | Activity [6]: Toxic; Activity [7]: Toxic
9 | COc1ccc(/C=C/C(=O)c2cccc(Nc3nc(-c4ccc(OC)c(OC)c4)nc4ccccc34)c2)cc1 | 210 nM | 1.29 µM | 13.1 µM | 10.3 µM | 62 | selectivity ratio (ABCB1 (P-glycoprotein) [10]): 3; GI50 at 72 h [11]: 4390 nM; GI50 at 72 h [12]: 3250 nM; inhibition at 30 min, 10 µM (ABCB1 (P-glycoprotein) [13]): 70%
10 | COc1ccc2c3c([nH]c2c1)[C@H](CC(C)C)N1C(=O)[C@H](CCC(=O)OC(C)(C)C)NC(=O)[C@@H]1C3 |  |  | 11.1 µM | 10.9 µM |  | Activity (MDCK-II): Active
11 | COc1ccc(/C=C/C(=O)c2cccc(Nc3ncnc4ccccc34)c2)cc1OC | 1300 nM | 0.42 µM | 5.14 µM | 3.42 µM | 4 | selectivity ratio (ABCB1 (P-glycoprotein) [10]): 2; GI50 at 72 h [11]: 650 nM; GI50 at 72 h [12]: 700 nM; inhibition at 30 min, 10 µM (ABCB1 (P-glycoprotein) [13]): 66%
12 | COc1cccc(/C=C/C(=O)c2cccc(Nc3nc(-c4ccccc4)nc4ccccc34)c2)c1 | 680 nM |  |  |  |  | Activity [6]: Toxic; Activity [7]: Toxic
13 | O=C(/C=C/c1ccccc1)c1ccc(Nc2nc(-c3ccccc3)nc3ccccc23)cc1 | 920 nM |  |  |  |  | 
14 | COc1ccc(/C=C/C(=O)c2cccc(Nc3nc(-c4ccccc4)nc4ccccc34)c2)cc1 | 970 nM |  |  |  |  | 
15 | COc1ccc(/C=C/C(=O)c2cccc(Nc3nc(-c4ccc(OC)c(OC)c4)nc4ccccc34)c2)cc1OC | 600 nM | 0.48 µM | 10.9 µM | 12.6 µM | 18 | selectivity ratio (ABCB1 (P-glycoprotein) [10]): 4; GI50 at 72 h [11]: 1980 nM; GI50 at 72 h [12]: 1710 nM; inhibition at 30 min, 10 µM (ABCB1 (P-glycoprotein) [13]): 76%
16 | COc1ccc(/C=C/C(=O)c2ccc(Nc3ncnc4cc(OC)c(OC)cc34)cc2)cc1OC | 1230 nM |  |  |  |  | inhibition (INH) [4]: Active
17 | COc1cccc(/C=C/C(=O)c2ccc(Nc3nc(-c4ccc(OC)c(OC)c4)nc4ccccc34)cc2)c1 | 360 nM | 14.6 µM |  |  |  | 
18 | COc1ccc(/C=C/C(=O)c2cccc(Nc3ncnc4ccccc34)c2)cc1 | 890 nM | 7.08 µM |  |  |  | 
19 | COc1ccc(/C=C/C(=O)c2cccc(Nc3nc(-c4ccccc4)nc4ccccc34)c2)cc1OC | 460 nM |  |  |  |  | 
20 | COc1ccc(-c2nc(Nc3ccc(C(=O)/C=C/c4ccccc4)cc3)c3ccccc3n2)cc1OC | 1090 nM |  |  |  |  | 
21 | COc1ccc(/C=C/C(=O)c2cccc(Nc3ncnc4cc(OC)c(OC)cc34)c2)cc1OC | 1710 nM | 0.86 µM | 11.5 µM | 6.14 µM | 7 | selectivity ratio (ABCB1 (P-glycoprotein) [10]): 2; GI50 at 72 h [11]: 1350 nM; GI50 at 72 h [12]: 1500 nM; inhibition (INH) [4]: Active; inhibition at 30 min, 10 µM (ABCB1 (P-glycoprotein) [13]): 68%

From ChEMBL document CHEMBL3808298, “The combination of quinazoline and chalcone moieties leads to novel potent heterodimeric modulators of breast cancer resistance protein (BCRP/ABCG2)” (Eur J Med Chem, 2016)
